This note sets out measurements from ChEMBL document CHEMBL4725282, “Discovery of a Conformationally Constrained Oxazolidinone with Improved Safety and Efficacy Profiles for the Treatment of Multidrug-Resistant Tuberculosis” (J Med Chem, 2020).

The nature of data set [1]: Genotoxicity in CHO-WBL cells assessed as chromosome aberration at 90 to 397.1 ug/ml incubated for 3 hrs followed by compound washout and measured after 17 hrs in absence of S9 fraction by Giemsa staining based. The data set is classed as toxicity, cell-based, Cricetulus griseus. The following applies: chinese hamster, dose 90-397.1 µg/ml. The procedure, abridged: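 CHO-WBL cells in McCoy's 5A with 10% FBS, seeded 20-24 h before treatment. Compound in DMSO, with or without serum-free S-9 mix. Treatment either 3 h, then HBSS wash and 17 h further culture, or 20 h; harvest at 20 h from treatment start. Colcemid 0.1 μg/mL for the final 2 h, hypotonic KCl, methanol:acetic acid fixation, Giemsa stain. 300 metaphases per concentration (150 per duplicate flask) scored.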

For a further data set, the target named is T1, Cytochrome P450 1A2 (Homo sapiens, UniProt P05177).
T1 sequence (P05177 whole entry): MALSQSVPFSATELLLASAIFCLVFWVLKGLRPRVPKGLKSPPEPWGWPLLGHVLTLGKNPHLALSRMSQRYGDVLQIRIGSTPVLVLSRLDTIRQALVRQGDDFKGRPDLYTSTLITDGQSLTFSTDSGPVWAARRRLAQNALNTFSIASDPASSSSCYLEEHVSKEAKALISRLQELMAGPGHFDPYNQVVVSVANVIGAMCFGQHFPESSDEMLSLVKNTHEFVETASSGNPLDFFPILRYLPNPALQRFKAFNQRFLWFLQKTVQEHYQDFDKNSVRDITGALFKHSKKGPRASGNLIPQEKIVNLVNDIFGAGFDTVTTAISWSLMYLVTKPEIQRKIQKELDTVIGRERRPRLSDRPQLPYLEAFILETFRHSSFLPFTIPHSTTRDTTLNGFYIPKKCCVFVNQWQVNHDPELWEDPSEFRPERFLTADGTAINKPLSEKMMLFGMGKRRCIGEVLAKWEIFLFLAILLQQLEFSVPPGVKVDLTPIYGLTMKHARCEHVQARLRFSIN
Kind of data set: Inhibition of CYP1A2 in human liver microsomes after 20 mins by LC-MS/MS analysis. The data set is classed as ADME. The method, boiled down: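 Human liver microsomes (0.2 mg/mL) in phosphate buffer, 20 min incubation with compound at 0.1-50 μM alongside isoform-specific substrates and a positive control. Substrate remaining monitored by LC-MS/MS at each concentration; IC50 derived.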

Data set [2] can be described thus: Toxicity in male Sprague-Dawley rat assessed as change in hematocrit level at 450 mg/kg/day, po administered for 4 weeks followed by 2 week recovery period (Rvb =45.2 +/- 1.7 %). The data set is classed as organism-based. The following applies: in vivo, 672 h.

Consider `CC(=O)NC[C@@H]1OC(=O)N2c3cc(F)c(N4CC[S+]([O-])CC4)cc3OC[C@@H]12`, for which the Activity result in data set [1] is on record as “Non-Toxic”.

The IC50 is the midpoint of a concentration-inhibition curve. A higher IC50 goes with weaker potency in that assay. `CC(=O)NC[C@@H]1OC(=O)N2c3cc(F)c(N4CCSCC4)cc3OC[C@@H]12` gave an IC50 on Cytochrome P450 1A2 greater than 50 µM. Moreover, in data set [2], the Activity was determined as 43.8%.
